Assay [1] concerns the target MAP kinase-interacting serine/threonine-protein kinase 2 (Homo sapiens) (UniProt Q9HBH9). The assay is described as follows: Inhibition of MNK2 assessed as remaining enzyme activity at 1 uM relative to DMSO. In a few lines: (§1)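 Radiometric kinase assay run robotically at room temperature for 30 min. Contained 10 mM magnesium acetate and [γ-33P]ATP (800 cpm/pmol) at 5, 20 or 50 μM, chosen per kinase to be at or below its ATP Km. Reactions were started with MgATP, stopped with orthophosphoric acid and spotted onto P81 filters. Result is mean % activity of duplicates at one inhibitor concentration versus DMSO control.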

Assay [2] concerns the target Dual specificity protein kinase TTK (Homo sapiens) (UniProt P33981). Briefly: Inhibition of TTK assessed as remaining enzyme activity at 1 uM relative to DMSO.
Assay [3] deals with Maternal embryonic leucine zipper kinase (Homo sapiens) (UniProt Q14680). The assay is described as follows: Inhibition of MELK assessed as remaining enzyme activity at 1 uM relative to DMSO. In a few lines:
as §1

For assay [4], the target named is Tyrosine-protein kinase HCK (Homo sapiens) (UniProt P08631). Briefly: Binding affinity to HCK assessed as percentage of kinase remaining bound to the bead at 1 uM by T7 phage display based binding assay. In a few lines: (§2)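 Competition binding assay run by a contract lab. Each kinase was expressed as a fusion to T7 phage, full-length for small kinases and catalytic domain for large ones. Phage were mixed with an immobilized known kinase inhibitor on streptavidin magnetic beads and with test compound at a single 1 μM. Kinase/phage still bound to the beads was quantified by qPCR and expressed as % of DMSO control.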

Assay [5] has as its target T1, Ephrin type-B receptor 4 (Homo sapiens, UniProt P54760).
T1 sequence (P54760 whole entry): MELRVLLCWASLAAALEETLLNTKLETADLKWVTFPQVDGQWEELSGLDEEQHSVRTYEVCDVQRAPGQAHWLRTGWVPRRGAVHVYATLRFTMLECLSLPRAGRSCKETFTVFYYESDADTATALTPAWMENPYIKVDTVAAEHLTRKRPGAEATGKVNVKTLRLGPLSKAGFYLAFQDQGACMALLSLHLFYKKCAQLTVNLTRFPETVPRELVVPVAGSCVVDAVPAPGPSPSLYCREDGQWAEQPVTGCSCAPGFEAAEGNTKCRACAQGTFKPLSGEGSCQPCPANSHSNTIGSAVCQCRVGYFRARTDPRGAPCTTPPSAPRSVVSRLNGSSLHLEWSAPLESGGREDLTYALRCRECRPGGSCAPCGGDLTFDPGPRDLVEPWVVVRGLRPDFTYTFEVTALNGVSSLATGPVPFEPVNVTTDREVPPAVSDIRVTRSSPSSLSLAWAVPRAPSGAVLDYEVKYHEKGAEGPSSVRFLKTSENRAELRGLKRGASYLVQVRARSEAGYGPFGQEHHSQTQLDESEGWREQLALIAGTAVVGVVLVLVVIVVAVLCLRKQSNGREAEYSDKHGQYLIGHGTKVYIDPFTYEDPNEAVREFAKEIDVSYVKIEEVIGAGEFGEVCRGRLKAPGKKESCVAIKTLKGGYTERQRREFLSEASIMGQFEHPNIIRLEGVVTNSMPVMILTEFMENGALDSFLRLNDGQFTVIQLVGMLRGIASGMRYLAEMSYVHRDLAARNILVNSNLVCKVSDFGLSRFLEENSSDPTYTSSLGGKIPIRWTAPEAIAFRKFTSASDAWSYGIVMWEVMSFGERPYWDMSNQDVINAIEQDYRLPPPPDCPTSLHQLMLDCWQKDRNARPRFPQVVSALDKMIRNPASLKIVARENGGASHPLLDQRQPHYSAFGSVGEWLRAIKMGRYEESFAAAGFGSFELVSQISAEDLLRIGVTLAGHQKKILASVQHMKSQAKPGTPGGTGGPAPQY
The assay is described as follows: Inhibition of EphB4 assessed as blockade of synthetic substrate phosphorylation by FRET assay.

The target in assay [6] is T1, Ephrin type-B receptor 4. Briefly: Inhibition of EphB4 by [gamma33-P]ATP based assay.
In assay [7] the target is Receptor tyrosine-protein kinase erbB-4 (Homo sapiens) (UniProt Q15303). Briefly: Inhibition of HER4 assessed as remaining enzyme activity at 1 uM relative to DMSO. In a few lines: (§3)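 Dundee kinase panel, radiometric: [γ-33P]ATP (800 cpm/pmol) at 5, 20 or 50 μM, at or below each kinase's ATP Km; 10 mM magnesium acetate; robotic, room temperature, 30 min. Reactions started with MgATP, stopped with orthophosphoric acid, spotted onto P81 filters. Inhibitor tested at a single concentration; mean % activity of duplicates relative to DMSO control.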

In assay [8] the target is Myosin light chain kinase, smooth muscle (Homo sapiens) (UniProt Q15746). Briefly: Inhibition of SmMLCK assessed as remaining enzyme activity at 1 uM relative to DMSO.
In assay [9] the target is Serine/threonine-protein kinase pim-2 (Homo sapiens) (UniProt Q9P1W9). Briefly: Inhibition of PIM2 assessed as remaining enzyme activity at 1 uM relative to DMSO.
The target in assay [10] is Fibroblast growth factor receptor 4 (Homo sapiens) (UniProt P22455). Briefly: Binding affinity to FGFR4 assessed as percentage of kinase remaining bound to the bead at 1 uM by T7 phage display based binding assay. In a few lines:
as §2

The target of assay [11] is Mast/stem cell growth factor receptor Kit (Homo sapiens) (UniProt P10721). The assay is described as follows: Binding affinity to KIT assessed as percentage of kinase remaining bound to the bead at 1 uM by T7 phage display based binding assay. In a few lines:
as §2

Assay [12] has as its target Tyrosine-protein kinase BTK (Homo sapiens) (UniProt Q06187). The assay is described as follows: Inhibition of BTK assessed as remaining enzyme activity at 1 uM relative to DMSO. In a few lines:
as §3

Assay [13] has as its target ALK tyrosine kinase receptor (Homo sapiens) (UniProt Q9UM73). The assay is described as follows: Binding affinity to ALK assessed as percentage of kinase remaining bound to the bead at 1 uM by T7 phage display based binding assay. In a few lines: as §2
For assay [14], the target named is Serine/threonine-protein kinase pim-2 (Homo sapiens) (UniProt Q9P1W9). The assay is described as follows: Inhibition of PIM2 assessed as remaining enzyme activity at 3 uM relative to DMSO. In a few lines:
as §1

In assay [15] the target is Glycogen synthase kinase-3 beta (Homo sapiens) (UniProt P49841). Briefly: Inhibition of GSK3-beta assessed as remaining enzyme activity at 3 uM relative to DMSO. In a few lines:
as §3

In assay [16] the target is Ribosomal protein S6 kinase alpha-1 (Homo sapiens) (UniProt Q15418). Briefly: Inhibition of RSK1 assessed as remaining enzyme activity at 3 uM relative to DMSO.
In assay [17] the target is Insulin-like growth factor 1 receptor (Homo sapiens) (UniProt P08069). Briefly: Inhibition of IGF-1R assessed as remaining enzyme activity at 3 uM relative to DMSO. In a few lines: as §3
The target in assay [18] is Serine/threonine-protein kinase D1 (Homo sapiens) (UniProt Q15139). Briefly: Inhibition of PKD1 assessed as remaining enzyme activity at 3 uM relative to DMSO.
The target in assay [19] is Inhibitor of nuclear factor kappa-B kinase subunit epsilon (Homo sapiens) (UniProt Q14164). The assay is described as follows: Inhibition of IKKepsilon assessed as remaining enzyme activity at 3 uM relative to DMSO. In a few lines: as §3
Assay [20] deals with Tyrosine-protein kinase Lck (Homo sapiens) (UniProt P06239). Briefly: Inhibition of Lck assessed as remaining enzyme activity at 3 uM relative to DMSO. In a few lines:
as §1

The target of assay [21] is Inhibitor of nuclear factor kappa-B kinase subunit beta (Homo sapiens) (UniProt O14920). The assay is described as follows: Inhibition of IKK-beta assessed as remaining enzyme activity at 3 uM relative to DMSO. In a few lines:
as §3

Sequence of Serine/threonine-protein kinase pim-2 (Homo sapiens) (Q9P1W9 whole entry, looked up): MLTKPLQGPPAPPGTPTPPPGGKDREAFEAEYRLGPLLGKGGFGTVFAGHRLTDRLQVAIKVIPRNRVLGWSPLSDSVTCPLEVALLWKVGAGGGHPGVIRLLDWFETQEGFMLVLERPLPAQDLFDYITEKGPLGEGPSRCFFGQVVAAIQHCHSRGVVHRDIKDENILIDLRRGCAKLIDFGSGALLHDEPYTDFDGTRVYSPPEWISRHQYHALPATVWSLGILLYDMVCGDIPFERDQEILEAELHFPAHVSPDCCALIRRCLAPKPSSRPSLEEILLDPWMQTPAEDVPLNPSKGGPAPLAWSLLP
Sequence of Tyrosine-protein kinase Lck (Homo sapiens) (P06239 whole entry, looked up): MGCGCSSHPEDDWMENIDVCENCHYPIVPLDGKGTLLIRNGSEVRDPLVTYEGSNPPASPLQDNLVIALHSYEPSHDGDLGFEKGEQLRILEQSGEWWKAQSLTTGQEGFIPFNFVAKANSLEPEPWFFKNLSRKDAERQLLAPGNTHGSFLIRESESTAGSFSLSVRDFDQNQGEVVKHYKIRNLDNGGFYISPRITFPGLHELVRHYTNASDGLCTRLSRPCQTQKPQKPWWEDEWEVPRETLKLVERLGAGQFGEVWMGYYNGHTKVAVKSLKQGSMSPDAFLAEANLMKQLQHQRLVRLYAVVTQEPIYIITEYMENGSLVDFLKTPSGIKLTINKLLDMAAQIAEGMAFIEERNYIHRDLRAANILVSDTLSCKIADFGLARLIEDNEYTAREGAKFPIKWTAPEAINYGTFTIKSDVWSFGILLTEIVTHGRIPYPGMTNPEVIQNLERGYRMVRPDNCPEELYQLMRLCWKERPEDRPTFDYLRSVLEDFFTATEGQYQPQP
Sequence of ALK tyrosine kinase receptor (Homo sapiens) (Q9UM73 19-1620 limits assumed): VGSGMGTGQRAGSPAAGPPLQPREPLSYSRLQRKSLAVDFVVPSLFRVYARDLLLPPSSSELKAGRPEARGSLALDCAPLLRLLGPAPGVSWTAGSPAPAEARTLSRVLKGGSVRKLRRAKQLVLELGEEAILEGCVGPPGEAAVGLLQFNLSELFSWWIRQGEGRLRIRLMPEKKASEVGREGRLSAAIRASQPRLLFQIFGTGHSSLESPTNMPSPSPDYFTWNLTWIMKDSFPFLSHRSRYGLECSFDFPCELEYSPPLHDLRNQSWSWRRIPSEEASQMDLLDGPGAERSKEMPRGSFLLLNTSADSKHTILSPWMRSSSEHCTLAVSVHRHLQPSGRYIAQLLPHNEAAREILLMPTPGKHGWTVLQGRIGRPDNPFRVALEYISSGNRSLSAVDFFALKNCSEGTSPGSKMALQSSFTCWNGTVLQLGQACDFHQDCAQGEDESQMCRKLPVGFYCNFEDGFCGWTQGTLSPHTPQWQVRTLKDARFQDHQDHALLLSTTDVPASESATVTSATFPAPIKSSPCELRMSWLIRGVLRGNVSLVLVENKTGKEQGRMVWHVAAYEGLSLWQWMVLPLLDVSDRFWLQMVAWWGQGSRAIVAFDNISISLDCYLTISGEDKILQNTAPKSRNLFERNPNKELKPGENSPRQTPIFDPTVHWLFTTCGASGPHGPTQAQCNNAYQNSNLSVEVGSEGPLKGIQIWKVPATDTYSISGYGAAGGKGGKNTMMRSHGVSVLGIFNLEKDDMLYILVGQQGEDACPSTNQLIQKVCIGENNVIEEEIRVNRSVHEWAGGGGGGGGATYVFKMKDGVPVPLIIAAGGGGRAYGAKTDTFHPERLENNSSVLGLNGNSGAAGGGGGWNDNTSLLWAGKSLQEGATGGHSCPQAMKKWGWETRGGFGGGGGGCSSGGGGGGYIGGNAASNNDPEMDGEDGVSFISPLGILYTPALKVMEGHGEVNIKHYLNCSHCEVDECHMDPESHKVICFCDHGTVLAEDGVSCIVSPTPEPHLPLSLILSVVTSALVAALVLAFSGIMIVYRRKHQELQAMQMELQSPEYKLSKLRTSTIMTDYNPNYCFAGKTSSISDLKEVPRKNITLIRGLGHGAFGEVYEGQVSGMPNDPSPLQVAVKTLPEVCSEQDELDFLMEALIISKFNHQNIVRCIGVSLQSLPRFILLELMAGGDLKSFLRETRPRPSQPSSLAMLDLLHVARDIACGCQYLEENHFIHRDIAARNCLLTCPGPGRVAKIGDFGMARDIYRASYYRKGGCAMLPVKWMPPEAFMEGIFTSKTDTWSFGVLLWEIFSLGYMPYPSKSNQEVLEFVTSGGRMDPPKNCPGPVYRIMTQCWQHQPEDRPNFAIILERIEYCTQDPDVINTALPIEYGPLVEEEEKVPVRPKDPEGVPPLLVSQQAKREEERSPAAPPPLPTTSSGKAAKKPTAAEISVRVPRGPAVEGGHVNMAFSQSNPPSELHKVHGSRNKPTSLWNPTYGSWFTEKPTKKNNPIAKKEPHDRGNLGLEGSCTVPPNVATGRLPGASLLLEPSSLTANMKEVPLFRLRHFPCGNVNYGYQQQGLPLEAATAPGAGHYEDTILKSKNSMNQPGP
Sequence of Inhibitor of nuclear factor kappa-B kinase subunit beta (Homo sapiens) (O14920 whole entry): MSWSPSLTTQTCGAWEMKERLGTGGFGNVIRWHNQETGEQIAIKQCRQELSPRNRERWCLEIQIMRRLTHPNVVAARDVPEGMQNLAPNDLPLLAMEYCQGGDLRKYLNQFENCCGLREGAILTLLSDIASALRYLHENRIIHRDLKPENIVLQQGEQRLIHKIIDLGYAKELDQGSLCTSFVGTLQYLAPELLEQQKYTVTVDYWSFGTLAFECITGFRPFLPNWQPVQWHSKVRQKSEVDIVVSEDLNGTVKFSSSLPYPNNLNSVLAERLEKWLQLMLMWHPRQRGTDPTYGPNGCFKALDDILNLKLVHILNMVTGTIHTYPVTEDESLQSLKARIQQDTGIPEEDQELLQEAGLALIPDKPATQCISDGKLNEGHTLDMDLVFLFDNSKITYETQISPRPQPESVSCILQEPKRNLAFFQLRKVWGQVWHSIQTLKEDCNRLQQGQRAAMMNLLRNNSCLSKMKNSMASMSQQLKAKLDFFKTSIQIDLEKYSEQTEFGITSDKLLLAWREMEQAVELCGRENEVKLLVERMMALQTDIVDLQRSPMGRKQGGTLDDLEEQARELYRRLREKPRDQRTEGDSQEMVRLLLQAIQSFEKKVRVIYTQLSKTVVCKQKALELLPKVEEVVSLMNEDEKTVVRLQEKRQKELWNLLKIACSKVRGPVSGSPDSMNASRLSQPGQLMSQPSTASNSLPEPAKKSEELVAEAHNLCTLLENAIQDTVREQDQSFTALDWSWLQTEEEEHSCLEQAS
Sequence of Glycogen synthase kinase-3 beta (Homo sapiens) (P49841 whole entry, looked up): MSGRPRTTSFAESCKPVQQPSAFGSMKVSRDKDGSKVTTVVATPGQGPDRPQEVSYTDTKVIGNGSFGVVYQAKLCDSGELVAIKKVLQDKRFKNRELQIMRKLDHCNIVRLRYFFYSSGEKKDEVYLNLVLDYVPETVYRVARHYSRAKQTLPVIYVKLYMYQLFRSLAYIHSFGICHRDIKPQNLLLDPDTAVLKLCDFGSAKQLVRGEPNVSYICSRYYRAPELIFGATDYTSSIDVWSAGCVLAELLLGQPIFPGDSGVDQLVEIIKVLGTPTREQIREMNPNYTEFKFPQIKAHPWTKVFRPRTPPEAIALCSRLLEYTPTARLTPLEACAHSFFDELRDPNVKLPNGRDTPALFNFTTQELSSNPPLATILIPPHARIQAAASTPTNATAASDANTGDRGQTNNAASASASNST
Sequence of Mast/stem cell growth factor receptor Kit (Homo sapiens) (P10721 whole entry): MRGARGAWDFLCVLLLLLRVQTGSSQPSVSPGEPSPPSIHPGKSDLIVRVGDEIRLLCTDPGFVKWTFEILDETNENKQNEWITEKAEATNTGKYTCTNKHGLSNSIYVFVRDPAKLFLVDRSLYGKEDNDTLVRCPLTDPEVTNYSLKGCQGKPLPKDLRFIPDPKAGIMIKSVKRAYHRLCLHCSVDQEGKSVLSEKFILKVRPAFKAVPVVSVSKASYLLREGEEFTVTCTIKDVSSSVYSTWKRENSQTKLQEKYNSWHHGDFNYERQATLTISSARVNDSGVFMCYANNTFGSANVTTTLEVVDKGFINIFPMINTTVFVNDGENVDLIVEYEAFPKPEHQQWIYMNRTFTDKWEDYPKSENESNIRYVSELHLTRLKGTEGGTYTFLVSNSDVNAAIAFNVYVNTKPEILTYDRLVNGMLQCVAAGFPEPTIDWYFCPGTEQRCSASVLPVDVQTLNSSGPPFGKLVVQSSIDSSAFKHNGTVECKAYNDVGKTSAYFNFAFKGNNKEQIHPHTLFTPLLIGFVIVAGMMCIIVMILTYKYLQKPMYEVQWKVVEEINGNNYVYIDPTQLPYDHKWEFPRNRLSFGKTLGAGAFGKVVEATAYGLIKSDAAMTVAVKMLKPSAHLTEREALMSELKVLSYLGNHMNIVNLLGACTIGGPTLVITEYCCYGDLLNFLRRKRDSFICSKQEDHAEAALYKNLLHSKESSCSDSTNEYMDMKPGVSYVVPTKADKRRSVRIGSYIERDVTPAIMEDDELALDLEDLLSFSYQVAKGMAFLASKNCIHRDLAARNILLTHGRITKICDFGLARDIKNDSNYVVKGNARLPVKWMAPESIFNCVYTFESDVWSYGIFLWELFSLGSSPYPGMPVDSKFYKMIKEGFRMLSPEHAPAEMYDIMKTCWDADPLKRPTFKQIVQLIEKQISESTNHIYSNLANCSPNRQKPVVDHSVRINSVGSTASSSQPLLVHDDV
Sequence of MAP kinase-interacting serine/threonine-protein kinase 2 (Homo sapiens) (Q9HBH9 whole entry, looked up): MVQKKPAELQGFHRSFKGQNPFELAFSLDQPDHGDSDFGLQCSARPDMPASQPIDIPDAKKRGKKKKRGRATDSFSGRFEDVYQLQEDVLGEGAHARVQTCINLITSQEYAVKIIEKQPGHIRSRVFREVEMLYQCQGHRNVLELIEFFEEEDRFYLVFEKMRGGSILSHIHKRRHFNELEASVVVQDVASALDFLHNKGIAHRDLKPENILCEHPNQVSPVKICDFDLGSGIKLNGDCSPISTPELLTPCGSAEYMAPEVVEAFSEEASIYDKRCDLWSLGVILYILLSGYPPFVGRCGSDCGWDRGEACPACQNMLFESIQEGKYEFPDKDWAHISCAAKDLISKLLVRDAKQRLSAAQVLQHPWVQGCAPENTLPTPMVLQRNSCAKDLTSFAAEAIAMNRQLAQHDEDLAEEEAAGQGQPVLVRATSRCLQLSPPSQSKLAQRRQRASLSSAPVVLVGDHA

What is called IC50 is the concentration needed to halve the response being measured. Regarding `COc1ccccc1-n1c(-c2cc(O)ccc2C)cn2c3c(=O)[nH]c(=O)n(C)c3nc12`, the Activity in assay [1] is 74%; in assay [2] it was 98%; in assay [3] it was 80%; in [4], 0.6%; in assay [7] it was 32%; in [8] it was 87%. In addition, the Activity in assay [9] was found to be 93%; in assay [10] it was 100%; in assay [11], 88%; in assay [12], 33%; in assay [13] it was 99%. The 50% inhibitory concentration (IC50) was 5 nM in assay [5] and 1.6 nM in assay [6].

Regarding `COc1ccccc1-n1c(-c2ccccc2C)cn2c3c(=O)[nH]c(=O)n(C)c3nc12`, the Activity came out at 115% in assay [14]; 102% in [15]; 83% in assay [16]; 106% in [17]; 100% in [18]; 101% in assay [19]. Further, the figures for the Activity in assay [20] and in [21] were 3% and 92%, respectively. Also, the results for the concentration for half-maximal inhibition (IC50) in [5] and in [6] were 180 nM and 47 nM, respectively.
